Measured values taken from ChEMBL document CHEMBL4390639, “Design, Synthesis, and Biological Evaluation of Novel Allosteric Protein Disulfide Isomerase Inhibitors” (J Med Chem, 2019).
Blank lines part the entries; values can stand above or below the molecule they belong to. Calls of active or inactive are those of the source. The rule behind the calls is not given here.

Legend:
U-87 MG [1] = assay: Cytotoxicity against human U87MG cells assessed as inhibition of cell proliferation at <IC50 treated for 24 hrs, measured after 10 days by colony formation assay relative to control
[2] = Cytotoxicity against human NU04 cells assessed as inhibition of cell growth measured after 72 hrs by MTT assay; type: functional, cell-based
Outline: (§1)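 A172 and NU04 cells were seeded at 4000 cells/well and U87MG at 5000 cells/well, incubated overnight at 37 °C, 5% CO2, then exposed to compound or vehicle for 72 h. MTT (3 mg/mL) was added for 4 h, formazan was dissolved in DMSO, and absorbance was read at 570 nm. IC50 came from nonlinear regression; mean ± SD of at least three experiments.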

[3] = target: T1, Protein disulfide-isomerase (Homo sapiens, UniProt P07237); assay: Inhibition of recombinant human N-terminal His-tagged PDI expressed in Escherichia coli BL21 (DE3) pLysS assessed as reduction in enzyme-mediated bovine insulin aggregation
Target sequence in this assay (P07237 whole entry): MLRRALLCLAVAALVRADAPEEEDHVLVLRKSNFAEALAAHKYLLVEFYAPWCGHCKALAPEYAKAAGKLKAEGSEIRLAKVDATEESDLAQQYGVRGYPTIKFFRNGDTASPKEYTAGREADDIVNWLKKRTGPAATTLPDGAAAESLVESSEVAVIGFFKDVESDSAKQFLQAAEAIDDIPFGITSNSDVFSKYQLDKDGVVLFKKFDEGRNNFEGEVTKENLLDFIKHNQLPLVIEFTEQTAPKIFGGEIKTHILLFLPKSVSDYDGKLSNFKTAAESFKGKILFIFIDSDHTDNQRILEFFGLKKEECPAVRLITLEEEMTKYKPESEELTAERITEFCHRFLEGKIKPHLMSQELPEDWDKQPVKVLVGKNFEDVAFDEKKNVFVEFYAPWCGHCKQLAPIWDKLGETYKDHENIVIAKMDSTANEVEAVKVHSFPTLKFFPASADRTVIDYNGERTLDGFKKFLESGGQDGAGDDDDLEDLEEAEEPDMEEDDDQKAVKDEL

A 172 [4] = assay: Cytotoxicity against human A172 cells assessed as inhibition of cell growth measured after 72 hrs by MTT assay; type: functional, cell-based
Outline: as §1

U-87 MG [5] = assay: Cytotoxicity against human U87MG cells assessed as inhibition of cell growth measured after 72 hrs by MTT assay; type: functional, cell-based, U-87MG ATCC
Outline: as §1

U-87 MG [6] = assay: Effect on MMP2 expression in human U87MG cells at 10 uM measured after 24 hrs by Western blot analysis; type: functional, cell-based; settings: U-87MG ATCC
U-87 MG [7] = assay: Induction of endoplasmic reticulum stress in human U87MG cells assessed as increase in GRP78 expression at 20 uM measured after 24 hrs by Western blot analysis; type: functional, cell-based; settings: U-87MG ATCC
Outline: (§2)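 ER-stress immunoblot: 0.5 x 10^6 U87MG cells/well treated for 24 h with 20 µM analogues, 1 µM PACMA31 or DMSO; tunicamycin 10 µg/mL for 2 or 24 h as positive control. Lysis in Tris/NaCl/Triton/SDS buffer with sonication; 30 µg protein on 10% gels, transferred to PVDF, GRP78 probed, fluorescence imaging.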

HFF-1 = assay: Cytotoxicity against HFF1 cells assessed as inhibition of cell growth measured after 72 hrs by MTT assay; type: cell-based; settings: Homo sapiens, HFF-1, 72 h
Outline: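 Cells grown as monolayers at 37 °C, 5% CO2, seeded and left overnight, then exposed to drug or vehicle for 72 h. MTT (20 μL of 3 mg/mL) added for 4 h, supernatant removed, formazan dissolved in DMSO, absorbance read at 570 nm. IC50 from nonlinear regression of log concentration–response curves; at least three independent experiments.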

A 172 [8] = assay: Induction of endoplasmic reticulum stress in human A172 cells assessed as increase in GRP78 expression at 20 uM measured after 24 hrs by Western blot analysis; type: functional, cell-based
A 172 [9] = assay: Effect on PDI expression in human A172 cells at 20 uM measured after 24 hrs by Western blot analysis; type: functional, cell-based
[10] = target: Eukaryotic translation initiation factor 2 subunit 1 (Homo sapiens) (UniProt P05198); assay: Induction of EIF2alpha phosphorylation in human A172 cells at 20 uM measured after 2 hrs by Western blot analysis; type: cell-based
[11] = target: T1, Protein disulfide-isomerase; assay: Binding affinity to recombinant human N-terminal His-tagged PDI expressed in Escherichia coli BL21 (DE3) pLysS assessed as change in melting temperature at 100 uM by ROX dye based thermal shift assay
Outline: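 Purified wild-type, C53S/C397S or H256A PDI at 0.5 mg/mL in 50 mM Tris, pH 7.0, with or without 100 μM compound, was mixed with ROX dye in a 20 µL well. DMSO (5% in buffer) was the control. Samples were heated 25–99 °C at 1 °C/min, and the Boltzmann melting temperature shift versus DMSO was reported. Mean ± SD of three experiments.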
Target sequence in this assay (P07237 18-508 limits assumed): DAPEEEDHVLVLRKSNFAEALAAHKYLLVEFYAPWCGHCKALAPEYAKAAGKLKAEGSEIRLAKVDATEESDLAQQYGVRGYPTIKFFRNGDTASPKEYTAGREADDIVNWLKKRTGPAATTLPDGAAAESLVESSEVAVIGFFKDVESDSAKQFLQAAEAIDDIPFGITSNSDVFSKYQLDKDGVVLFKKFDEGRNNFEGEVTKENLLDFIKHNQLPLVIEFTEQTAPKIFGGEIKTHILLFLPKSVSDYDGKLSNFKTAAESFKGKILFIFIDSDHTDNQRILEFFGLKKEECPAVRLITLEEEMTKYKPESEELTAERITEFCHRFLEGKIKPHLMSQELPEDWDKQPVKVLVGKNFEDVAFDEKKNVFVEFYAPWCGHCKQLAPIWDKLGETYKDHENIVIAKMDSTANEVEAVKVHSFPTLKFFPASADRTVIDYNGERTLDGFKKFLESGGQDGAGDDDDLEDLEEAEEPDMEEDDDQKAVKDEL

[12] = Therapeutic ratio of IC50 for HFF1 cells to IC50 for human NU04 cells
Outline: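 Ratio of two growth-inhibition IC50s, HFF-1 normal human fibroblasts over NU04 glioma cells. Cells were grown as monolayers at 37 °C in 5% CO2, with NU04 seeded at 4000 cells/well. After overnight attachment, cells were exposed to compound or vehicle for 72 h. MTT (3 mg/mL) was added for 4 h, and formazan dissolved in DMSO was read at 570 nm. IC50s came from nonlinear regression of log concentration-response curves, with at least three independent experiments.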

[13] = target: Focal adhesion kinase 1 (Homo sapiens) (UniProt Q05397); assay: Effect on FAK phosphorylation in human U87MG cells at 10 uM measured after 24 hrs by Western blot analysis; type: cell-based
U-87 MG [14] = assay: Effect on PDI expression in human U87MG cells at 20 uM measured after 24 hrs by Western blot analysis; type: functional, cell-based; settings: U-87MG ATCC
[15] = system: Protein disulfide-isomerase (Homo sapiens), P07237 [H256A]; assay: Inhibition of recombinant human N-terminal His-tagged PDI H256A mutant expressed in Escherichia coli BL21 (DE3) pLysS at 10 uM assessed as reduction in enzyme-mediated bovine insulin aggregation
Outline: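 Insulin reductase assay against H256A PDI: 0.4 μM enzyme preincubated with compounds at 10 μM for 1 h at 37 °C in 100 mM sodium phosphate, 2 mM EDTA, 8 μM DTT, pH 7.0. Then 500 μM DTT and 130 μM bovine insulin added; aggregation read at 620 nm at room temperature. Activity % from OD change at 0 and 80 min, relative to PDI and DTT-only controls; three experiments.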

U-87 MG [16] = assay: Cytotoxicity against human U87MG cells assessed as inhibition of cell proliferation at <IC50 treated for 24 hrs and measured after 10 days by colony formation assay relative to control
U-87 MG [17] = assay: Inhibition of colony formation in human U87MG cells […] by crystal violet staining based assay; type: functional, cell-based; settings: U-87MG ATCC
Outline: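 Clonogenicity: U87MG cells seeded at 200 cells/well, left overnight, treated 24 h, then medium replaced and cells grown ten days. Stained 30 min with crystal violet, washed, imaged; normalized well intensity from three independent experiments.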

[18] = target: Eukaryotic translation initiation factor 2 subunit 1 (Homo sapiens) (UniProt P05198); assay: Induction of EIF2alpha phosphorylation in human U87MG cells at 20 uM measured after 2 hrs by Western blot analysis; type: cell-based
Outline: (§3)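 eIF2α phosphorylation in U87MG cells after 2 h with 1 µM PACMA31 or 20 µM analogues; tunicamycin 10 µg/mL as comparator. Lysates (Tris/NaCl/Triton/SDS, sonicated) quantified by BCA; 30 µg protein separated on 10% gels, blotted to PVDF, probed for phospho-eIF2α, detected by fluorescence.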

[19] = target: T1, Protein disulfide-isomerase; assay: Inhibition of recombinant human N-terminal His-tagged PDI expressed in Escherichia coli BL21 (DE3) pLysS at 100 uM measured after 1 hr by ANS dye based fluorescence spectra analysis
Outline: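 ANS spectral scan: PDI incubated with 100 μM compounds or matching DMSO in TBS for 1 h at 37 °C. ANS then added and incubated 20 min at 25 °C in the dark. Fluorescence spectrum recorded with excitation 370 nm, emission 400–700 nm.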
Target sequence in this assay (P07237 18-508 limits assumed): as above

A 172 [20] = assay: Induction of morphological changes in human A172 cells at 40 uM measured after 48 hrs by Giemsa-staining based microscopic analysis; type: functional, cell-based
[21] = Solubility of the compound in DMSO; type: physicochemical
A 172 [22] = assay: Induction of endoplasmic reticulum stress in human A172 cells assessed as increase in GRP78 expression at 1 uM measured after 24 hrs by Western blot analysis; type: functional, cell-based
[23] = target: T1, Protein disulfide-isomerase; assay: Inhibition of recombinant human N-terminal His-tagged PDI expressed in Escherichia coli BL21 (DE3) pLysS assessed as reduction in enzyme-mediated bovine insulin aggregation at 40 uM measured after 1 hr in presence of 5 mM NAC
Outline: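 Compounds pretreated with NAC for 30 min at 37 °C, then added to the insulin reductase assay at final 40 μM compound with 0, 1, 2 or 5 mM NAC. The assay uses 0.4 μM PDI preincubated 1 h at 37 °C, then DTT and bovine insulin, read at 620 nm, with % activity at 80 min.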
Target sequence in this assay (P07237 18-508 limits assumed): as above

A 172 [24] = assay: Antimigratory activity against human A172 cells assessed as reduction in cell migration towards wound area measured after 24 hrs by Giemsa staining based microscopic analysis; type: functional
Outline: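 A172 cells plated at 50,000 cells/well, incubated overnight at 37 °C, 5% CO2, then held 24 h in serum-free DMEM. A scratch was made, compounds were added, and cells grew 24 h until DMSO-control wells closed. Cells were Giemsa-stained and imaged at 10X.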

U-87 MG [25] = assay: Induction of endoplasmic reticulum stress in human U87MG cells assessed as increase in GRP78 expression at 1 uM measured after 24 hrs by Western blot analysis; type: functional, cell-based; settings: U-87MG ATCC
Outline: as §2

[26] = target: 72 kDa type IV collagenase (Homo sapiens) (UniProt P08253); assay: Inhibition of MMP2 activity in human U87MG cells at 0.25 uM […] by gelatin zymographic method; type: cell-based
A 172 [27] = assay: Antimigratory activity against human A172 cells at 30 uM measured after 4 hrs by Giemsa staining based transwell migration assay; type: functional, cell-based
Outline: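 A172 cells (1 x 10^5) were treated with compound and seeded into inserts with 8.0 μm PET membrane in serum-free medium. DMEM with 10% FBS was in the lower well; wells without FBS served as control. After 4 h, migrated cells were Giemsa-stained and imaged at 10X, 5 fields per well.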

[28] = target: Eukaryotic translation initiation factor 2 subunit 1 (Homo sapiens) (UniProt P05198); assay: Induction of EIF2alpha phosphorylation in human A172 cells at 1 uM measured after 2 hrs by Western blot analysis; type: cell-based
D54 cell line = assay: Inhibition of colony formation in 1 to 6 Gy-irradiated human D54 cells at 0.05 uM measured after 10 to 12 days by crystal violet staining based assay; type: functional, cell-based
Outline: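 D54 cells irradiated at 0, 1, 2, 4 or 6 Gy and plated immediately at 200–1000 cells/well according to dose. Treated with DMSO, 0.05 μM PACMA31 or 1 μM compounds, grown 10–12 days, then colonies stained with 0.1% crystal violet.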

U-87 MG [29] = assay: Down regulation of MMP9 expression in human U87MG cells at 0.25 uM measured after 24 hrs by Western blot analysis; type: functional, cell-based; settings: U-87MG ATCC
U-87 MG [30] = assay: Down regulation of cleaved MMP2 expression in human U87MG cells at 0.25 uM measured after 24 hrs by Western blot analysis; type: functional, cell-based; settings: U-87MG ATCC
[31] = target: Eukaryotic translation initiation factor 2 subunit 1 (Homo sapiens) (UniProt P05198); assay: Induction of EIF2alpha phosphorylation in human U87MG cells at 1 uM measured after 2 hrs by Western blot analysis; type: cell-based
Outline: as §3

[32] = Homo sapiens, 72 h, read-out: IC50
[33] = Homo sapiens, A 172, 72 h, read-out: IC50
[34] = Homo sapiens, U-87 MG, 72 h, read-out: IC50

Sequence of Eukaryotic translation initiation factor 2 subunit 1 (Homo sapiens) (P05198 whole entry): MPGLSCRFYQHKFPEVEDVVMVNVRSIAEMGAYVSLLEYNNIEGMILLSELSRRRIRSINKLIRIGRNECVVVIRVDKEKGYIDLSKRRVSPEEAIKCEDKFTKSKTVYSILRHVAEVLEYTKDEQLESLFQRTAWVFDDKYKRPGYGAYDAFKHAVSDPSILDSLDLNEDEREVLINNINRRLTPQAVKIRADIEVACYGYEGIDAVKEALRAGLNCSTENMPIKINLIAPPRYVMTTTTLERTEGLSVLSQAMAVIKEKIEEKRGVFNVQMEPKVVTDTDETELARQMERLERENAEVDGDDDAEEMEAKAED
Sequence of Focal adhesion kinase 1 (Homo sapiens) (Q05397 2-1052 limits assumed): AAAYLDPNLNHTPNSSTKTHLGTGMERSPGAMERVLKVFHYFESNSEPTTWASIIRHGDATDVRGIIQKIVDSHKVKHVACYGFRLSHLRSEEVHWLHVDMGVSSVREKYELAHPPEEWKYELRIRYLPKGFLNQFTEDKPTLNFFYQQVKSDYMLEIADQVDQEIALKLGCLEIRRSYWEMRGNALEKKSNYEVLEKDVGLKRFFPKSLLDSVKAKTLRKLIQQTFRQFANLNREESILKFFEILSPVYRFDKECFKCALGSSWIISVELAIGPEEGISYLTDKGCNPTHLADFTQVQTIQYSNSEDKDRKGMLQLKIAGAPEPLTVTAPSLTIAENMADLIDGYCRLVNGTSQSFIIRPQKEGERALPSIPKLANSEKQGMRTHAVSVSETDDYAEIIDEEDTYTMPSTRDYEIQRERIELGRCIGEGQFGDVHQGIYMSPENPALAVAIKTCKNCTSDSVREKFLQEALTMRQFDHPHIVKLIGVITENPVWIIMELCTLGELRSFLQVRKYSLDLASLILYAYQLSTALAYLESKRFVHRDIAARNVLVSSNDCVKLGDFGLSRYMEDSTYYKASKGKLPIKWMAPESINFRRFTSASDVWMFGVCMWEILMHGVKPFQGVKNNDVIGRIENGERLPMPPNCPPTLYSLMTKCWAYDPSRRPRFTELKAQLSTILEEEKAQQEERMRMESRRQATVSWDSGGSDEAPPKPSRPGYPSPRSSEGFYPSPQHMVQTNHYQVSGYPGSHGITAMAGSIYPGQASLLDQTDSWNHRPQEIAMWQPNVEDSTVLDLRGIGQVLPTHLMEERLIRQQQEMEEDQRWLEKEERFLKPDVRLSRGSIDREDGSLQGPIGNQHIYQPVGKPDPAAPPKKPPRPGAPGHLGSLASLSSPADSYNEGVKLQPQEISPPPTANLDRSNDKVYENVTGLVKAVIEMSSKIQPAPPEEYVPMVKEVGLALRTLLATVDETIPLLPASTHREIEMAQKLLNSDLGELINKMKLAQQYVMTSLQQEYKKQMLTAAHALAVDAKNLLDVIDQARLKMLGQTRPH
Sequence of 72 kDa type IV collagenase (Homo sapiens) (P08253 110-660 limits assumed): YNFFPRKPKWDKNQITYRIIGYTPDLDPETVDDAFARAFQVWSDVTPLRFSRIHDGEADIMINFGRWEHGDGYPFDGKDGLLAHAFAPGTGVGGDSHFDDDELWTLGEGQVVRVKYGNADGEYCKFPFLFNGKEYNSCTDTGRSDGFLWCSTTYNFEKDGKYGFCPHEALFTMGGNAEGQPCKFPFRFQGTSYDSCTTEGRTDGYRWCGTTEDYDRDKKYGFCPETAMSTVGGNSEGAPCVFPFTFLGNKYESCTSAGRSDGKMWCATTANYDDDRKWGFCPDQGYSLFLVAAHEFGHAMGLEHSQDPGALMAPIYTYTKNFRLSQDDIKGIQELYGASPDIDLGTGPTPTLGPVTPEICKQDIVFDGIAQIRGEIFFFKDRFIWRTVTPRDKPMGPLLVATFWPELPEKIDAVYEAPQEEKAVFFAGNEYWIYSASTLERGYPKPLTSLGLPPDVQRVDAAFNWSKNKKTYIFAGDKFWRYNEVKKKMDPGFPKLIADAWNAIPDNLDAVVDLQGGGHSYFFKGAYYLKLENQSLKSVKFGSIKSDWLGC
Sequence of Protein disulfide-isomerase (Homo sapiens), P07237 [H256A] (P07237 whole entry H256A): as the sequence (P07237 whole entry) above, with H256A counted along it

IC50 [3]: 1.14 µM
SMILES: N#Cc1cccc(/C=C/C(=O)c2ccc(O)c(F)c2)c1
inhibition (INH) (U-87 MG [1]): >50% | IC50 [2, 32]: 9.8 µM | IC50 (A 172 [4]; [33]): 21.9 µM | IC50 (U-87 MG [5]; [34]): 29.1 µM

IC50 [3]: 0.21 µM | Activity [10]: Active | ΔTm [11]: 0.34 °C | Activity [13]: inactive | inhibition [15]: inactive | Activity [18]: Active
SMILES: O=C(/C=C/c1ccc(-c2ccncc2)cc1)c1cccc(O)c1
Activity (U-87 MG [6]): inactive | Activity (U-87 MG [7]): Active | IC50 [2, 32]: 3.8 µM | IC50 (HFF-1): 31.8 µM | Activity (A 172 [8]): Active | Activity (A 172 [9]): inactive | Ratio IC50 [12]: 8.39 | Activity (U-87 MG [14]): inactive | IC50 (A 172 [4]; [33]): 11.3 µM | IC50 (U-87 MG [5]; [34]): 24.9 µM | inhibition (INH) (U-87 MG [16]): >50% | inhibition (U-87 MG [17]): Dose-dependent effect

IC50 [3]: 1.15 µM
SMILES: N#Cc1cccc(/C=C/C(=O)c2ccc(F)c(O)c2)c1
inhibition (INH) (U-87 MG [1]): >50% | IC50 [2, 32]: 10.6 µM | IC50 (A 172 [4]; [33]): 16.8 µM | IC50 (U-87 MG [5]; [34]): 22.9 µM

inhibition [19]: inactive | IC50 [3]: > 500 µM | ΔTm [11]: -0.24 °C
SMILES: COc1ccc(C(=O)/C=C/c2cccc(C#N)c2)cc1
Activity (A 172 [20]): inactive

solubility [21]: Insoluble | IC50 [3]: 1.05 µM
SMILES: N#Cc1cccc(/C=C/C(=O)c2ccc(S(=O)(=O)NC3CC3)cc2)c1
IC50 [2]: Nd(Insoluble) | IC50 (A 172 [4]; a 172): Nd(Insoluble) | IC50 (U-87 MG [5]; u-87mg atcc): Nd(Insoluble)

inhibition [19]: inactive | inhibition [23]: inactive | inhibition [26]: Active | Activity [28]: inactive | IC50 [3]: 10.8 µM | ΔTm [11]: 0.03 °C | Activity [31]: inactive
SMILES: C#CC(=O)N(c1ccc(OC)cc1OC)C(C(=O)NCC(=O)OCC)c1cccs1 (configuration not stated)
Activity (A 172 [22]): Active | Activity (A 172 [24]): Dose-dependent effect | Activity (U-87 MG [25]): Active | Activity (A 172 [27]): Active | inhibition (D54 cell line): inactive | Activity (U-87 MG [29]): Active | Activity (U-87 MG [30]): Active | inhibition (U-87 MG [17]): Dose-dependent effect
